Assay outcomes from PubChem BioAssay.
SR-BI uptake up: activators of SR-BI mediated HDL lipid uptake | CHO ldlA[mSR-BI] cells, DiI-HDL uptake fluorescence, 3 h; 100 = double the neutral-control signal | activation, % at 12.5 µM | 320,000 tested, 0.096% active;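 active means mean replicate activation of at least 60% and every replicate at or above 60%; inconclusive means mean or all-replicate condition met, but not both; inactive means mean below 60% and not all replicates reaching 60%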;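 further: 0% = median plate neutral-control signal and 100% = twice that signal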
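Test system: SR-BI-overexpressing, LDLR-lacking CHO cells. Measured by: DiI fluorescence, bottom read. Medium: Ham's F12 with 0.5% BSA, HEPES 25 mM, pH 7.4. Timing: 3 h uptake period with compound, 37 °C.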
SR-BI DiI inh: inhibitors of mouse SR-BI mediated HDL lipid uptake | 320,000 tested, 0.96% active | ldlA[mSR-BI] CHO cells, DiI-HDL uptake fluorescence, 3 h | AID 488896 | inhibition, % at 12.5 µM;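 active means mean replicate inhibition of at least 70% and a set share of replicates each scoring 70 or more; inconclusive means meets just one of the two criteria; inactive means fails both criteria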;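 further: 0% = median of neutral control wells and 100% = median of positive control wells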
Target sequence (Q61009 whole entry, looked up): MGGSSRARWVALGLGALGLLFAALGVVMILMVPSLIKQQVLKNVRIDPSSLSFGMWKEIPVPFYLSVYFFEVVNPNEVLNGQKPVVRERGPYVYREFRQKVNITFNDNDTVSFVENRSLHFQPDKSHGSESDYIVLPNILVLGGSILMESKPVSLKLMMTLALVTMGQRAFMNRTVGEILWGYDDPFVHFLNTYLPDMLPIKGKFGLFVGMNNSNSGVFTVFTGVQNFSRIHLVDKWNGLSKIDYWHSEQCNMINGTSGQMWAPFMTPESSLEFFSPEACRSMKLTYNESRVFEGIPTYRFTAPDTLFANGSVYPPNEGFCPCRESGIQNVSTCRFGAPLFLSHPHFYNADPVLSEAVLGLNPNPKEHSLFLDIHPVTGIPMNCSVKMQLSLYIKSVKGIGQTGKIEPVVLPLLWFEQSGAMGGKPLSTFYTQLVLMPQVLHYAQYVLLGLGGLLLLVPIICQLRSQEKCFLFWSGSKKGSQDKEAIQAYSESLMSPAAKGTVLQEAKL
V-ATPase pH: alters yeast V-ATPase proton transport; response, % at 10 µM; 350,000 tested, 0.37% active; S. cerevisiae, pHLuorin cytosolic pH fluorescence; in the data active means response mostly above about 7.3%, no sharp cut-off; inactive means mostly below about 5.4%; further: actives read high
NTR1 agonist: agonists of human neurotensin receptor NTR1. P30989. activation, % at 20 µM. 330,000 tested, 0.17% active. NTR1-U2OS beta-arrestin-GFP spot imaging, agonist mode;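 active means activation at or above 40% of the spot to cytoplasm intensity ratio, with at least 20 cells analyzed; inconclusive means wells under 20 cells, flagged as cytotoxic or low count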;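 further: 0% = DMSO without peptide and 100% = 100 nM NTR1 peptide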
Vif inh: blocks HIV Vif function | AID 602346 | inhibition, % at 7.49 µM | HEK293T cells, Vif self-association by quenched fluorescence, imaging, 24 h | 340,000 tested, 0.35% active; in the data active means inhibition above about 50%, passing the limit was not always enough; inconclusive means no clear call, values can overlap the other calls; inactive means below about 31%
CaV13 FRET inh: Primary screen for inhibitors of IQ motif and Ca2+-dependent inactivation inhibitor domain binding in CACNA1D, Förster resonance energy transfer in living cells, …. HEK cells, CFP/YFP FRET ICDI-IQ, plate reader, 10 min; percent FRET-ratio fall versus neutral wells. inhibition, % at 12.3 µM. 340,000 tested, 0.098% active. AID 743397;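 active means mean replicate inhibition of at least 30% and at least 1% of replicates passing that level; inconclusive means only one of the two criteria is met; inactive means neither criterion is met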;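 further: 0% = median of the neutral control wells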
Starred values were filed as active, the others as inactive. This is a sample that favours compounds with a hit; in the whole collection about 1.7% have one here.

`CCc1nc(Nc2ccc(N3CCN(C(C)=O)CC3)cc2)c2oc3ccccc3c2n1` gave SR-BI uptake up -75, SR-BI DiI inh 75*, V-ATPase pH 2, NTR1 agonist 5 and Vif inh -23.
Screening O=C(NCc1nc2ccccc2[nH]1)C1=C[C@H](c2ccc(C(F)(F)F)cc2)C[C@H](OCCCCO)O1 returned SR-BI uptake up -4, SR-BI DiI inh 4, V-ATPase pH 11, NTR1 agonist -4, Vif inh 10 and CaV13 FRET inh -4.
For O=S(=O)(Nc1ncnc2scc(-c3ccc(F)cc3)c12)c1cc(F)ccc1F the results were V-ATPase pH 2, NTR1 agonist 5, Vif inh 0 and CaV13 FRET inh 3.
`CCN(CC)c1ccc(C=NNc2ccc([N+](=O)[O-])cn2)cc1` gave SR-BI uptake up -84, SR-BI DiI inh 84*, V-ATPase pH -4, Vif inh 3 and CaV13 FRET inh -14.
Screening CC1CCN(C2=C(NS(=O)(=O)c3ccccc3)C(=O)c3ccccc3C2=O)CC1 returned V-ATPase pH 2, NTR1 agonist 1, Vif inh -2 and CaV13 FRET inh -4.
For Cc1ccc(S(=O)(=O)CCC(=O)OCc2cc(=O)oc3cc(C)ccc23)cc1 the results were SR-BI uptake up 3, SR-BI DiI inh -3, V-ATPase pH -1, NTR1 agonist 3, Vif inh 5 and CaV13 FRET inh -2.
Screening CCOc1ccc(-n2c(SCC(=O)Nc3cc(OC)c([N+](=O)[O-])cc3C)nc3ccccc32)cc1 returned SR-BI uptake up -82, SR-BI DiI inh 82*, V-ATPase pH 4, NTR1 agonist 1, Vif inh 8 and CaV13 FRET inh -9.
Screening COc1ccc(CCNC(=O)CN2C(=O)NC(c3ccccc3)(c3ccccc3)C2=O)cc1 returned SR-BI uptake up -5, SR-BI DiI inh 5, V-ATPase pH 0, NTR1 agonist -2, Vif inh 7 and CaV13 FRET inh -6.
Screening CCN1C(=O)NC(c2ccccc2)C1=O (stereo not given) returned SR-BI uptake up 0, SR-BI DiI inh 0, V-ATPase pH 5, NTR1 agonist 4, Vif inh 81* and CaV13 FRET inh -5.
Screening COc1ccc(NC(=O)C2C3C=CC4(O3)C2C(=O)N(CCN2CCCCC2)C4C(=O)NC2CCCC(C)C2C)cc1 (stereo not given) returned SR-BI uptake up -23, SR-BI DiI inh 23, V-ATPase pH 0, NTR1 agonist 0, Vif inh 9 and CaV13 FRET inh -3.
COC(=O)[C@]12C[C@H](CC(=O)NCc3cccc4ccccc34)C(=O)N(Cc3ccccc3)C1=C[C@H](C(C)C)O[C@@H]2C1CC1 was read as CaV13 FRET inh -8.
For CCOC(=O)c1cc(NC(=O)N(CC)C2CCCCC2)c(C)nc1C the results were SR-BI uptake up -77, SR-BI DiI inh 77*, V-ATPase pH 8, NTR1 agonist -2, Vif inh -4 and CaV13 FRET inh -4.
For Nc1ccc(C(=O)c2ccccc2C(=O)O)cc1Cl the results were SR-BI uptake up 24, SR-BI DiI inh -24, V-ATPase pH 2, NTR1 agonist 0, Vif inh 55* and CaV13 FRET inh -7.
For Oc1c(Cl)cc(Cl)cc1/C=C/c1ccc2cccc(O)c2n1 the results were SR-BI uptake up -32, SR-BI DiI inh 32, V-ATPase pH 2, NTR1 agonist 3, Vif inh -4 and CaV13 FRET inh -15.
Screening Cc1cccc2nc(C(=O)Nc3cc(Cl)ccc3-n3cncn3)cn12 returned SR-BI uptake up -3, SR-BI DiI inh 3, V-ATPase pH 2, NTR1 agonist 1, Vif inh 75* and CaV13 FRET inh -5.
`CCCCN(C=O)c1c(CC)nc2c(OCCOc3ccccc3)cccn12` gave Vif inh 58* and CaV13 FRET inh -12.
c1ccc2oc(C3=NNC(=NC4CC4)SC3)cc2c1 was read as SR-BI uptake up -82, SR-BI DiI inh 82*, V-ATPase pH 0, NTR1 agonist 0, Vif inh 0 and CaV13 FRET inh -17.
`C=C1C(=O)O[C@@H]2[C@H]1[C@@H](OC(=O)/C(C)=C/C)C/C(C)=C\C(=O)/C=C(\C)[C@@H]2O` gave SR-BI uptake up 13, SR-BI DiI inh -13, V-ATPase pH 3, NTR1 agonist 5, Vif inh 97* and CaV13 FRET inh -10.
`Cc1ccc2c(c1)c1ccc3c(c1n2C)C(=O)C=CC3=O` gave SR-BI uptake up -71, SR-BI DiI inh 71*, V-ATPase pH -2, NTR1 agonist 21, Vif inh 3 and CaV13 FRET inh -22.
`COc1ccccc1NC(=O)Nc1nc(CC(=O)N2CCN(c3ccccc3F)CC2)cs1` gave SR-BI uptake up -80, SR-BI DiI inh 80*, V-ATPase pH -2, NTR1 agonist 9, Vif inh -10 and CaV13 FRET inh -6.
`O=C(N/N=C/c1ccc(O)cc1)/C(=C/c1ccccc1)CCO` gave SR-BI uptake up 5, SR-BI DiI inh -5, V-ATPase pH 2, NTR1 agonist -1, Vif inh 9 and CaV13 FRET inh -5.
O=C(c1ccccc1)N1CCC2CCN(S(=O)(=O)c3ccccc3)CC21 (stereo not given) was read as CaV13 FRET inh -12.
Screening CCN(CC)CCCn1c2c(c(SCC(=O)Nc3ccc(OC(F)(F)F)cc3)nc1=O)CCC2 returned SR-BI uptake up -3, SR-BI DiI inh 3, V-ATPase pH -4, NTR1 agonist 2, Vif inh -4 and CaV13 FRET inh -14.
Screening CC1(C(=O)Nc2ccc3c(c2)OCO3)CCN1Cc1ccccc1OC(F)F (stereo not given) returned Vif inh -16 and CaV13 FRET inh -6.
Screening O=C1c2cccc3cccc(c23)C(=O)N1CCN1CCN(C(=S)Nc2ccccc2)CC1 returned SR-BI uptake up -72, SR-BI DiI inh 72*, V-ATPase pH -1, NTR1 agonist 1, Vif inh -4 and CaV13 FRET inh -6.
For CC(C)(C)c1ccc(C(=O)NN=C2CCCC2)cc1 the results were SR-BI uptake up 17, SR-BI DiI inh -17, V-ATPase pH -3, NTR1 agonist 1, Vif inh -1 and CaV13 FRET inh 23.
For Cc1nc2c3cc(F)ccc3n(Cc3ccc(F)cc3)c2s1 the results were SR-BI uptake up -80, SR-BI DiI inh 80*, V-ATPase pH 2, NTR1 agonist -1, Vif inh -4 and CaV13 FRET inh -15.
Screening Cc1cc(C)cc(NC(=O)COC(=O)COc2ccc(N(C)S(=O)(=O)c3cccs3)cc2)c1 returned SR-BI uptake up 5, SR-BI DiI inh -5, V-ATPase pH -2, NTR1 agonist 0, Vif inh 50* and CaV13 FRET inh -19.
